Results gathered from unrelated publications.
Each line is one published result; the experiments were not run side by side. pIC50: −log10 of the molar value.
CYP3A4: Cytochrome P450 3A4 (CYP3A4, Homo sapiens, UniProt P08684)

SMILES | target or system | assay | test system | conditions | quantity | value
CCS(=O)(=O)N1CC(CC#N)(n2cc(-c3ncnc4[nH]ccc34)cn2)C1 | Vero | cell growth or viability, resazurin | – | – | CC50 | > 60 µM
NCCc1ccccn1 | CYP3A4 | enzyme activity, inhibitor | – | – | pIC50 | 2.30
Cc1cc(C)nc(Nc2ncc(C(=O)NCCc3c(C)[nH]c4ccccc34)cn2)c1 | – | – | C57BL/6 mouse, plasma | intraperitoneal, 22 mg/kg | Cmax | 1150 ng/mL
CCCCCCCC(=O)N[C@@H](CCCCN)C(=O)N[C@@H](CCCCN)C(=O)N[C@@H](C)C(=O)N[C@@H](CC(C)C)C(=O)N[C@@H](CCCCN)C(=O)N[C@@H](CC(C)C)C(=O)N[C@@H](C)C(=O)N[C@@H](CCCCN)C(=O)N[C@@H](CCCCN)C(=O)N1CCC[C@H]1C(=O)N[C@@H](CC(C)C)C(=O)N[C@@H](CCCCN)C(=O)N[C@@H](CC(C)C)C(=O)N[C@@H](CC(C)C)C(=O)N[C@@H](CCCCN)C(N)=O | – | – | female CD-1 mouse, blood | intravenous, 10 mg/kg, single dose | Cmax | 6950 ng/mL
COC(=O)C1CCN(C(=O)c2ccc(NCc3cnc4nc(N)nc(N)c4n3)cc2)CC1 | Cytochrome P450 1A2 (CYP1A2, Homo sapiens, UniProt P05177) | enzyme activity, inhibitor, luciferase | – | 10 µM | inhibition | -8.49%
NC(=O)C(NC(=O)C1CC(c2ccccc2)C1)c1ccccc1 (stereo not shown) | BHK-21 | cell growth or viability, MTT | – | – | CC50 | > 100 µM
S=C(Nc1ccc2c(c1)Cc1ccccc1-2)Nc1ccc2c(c1)Cc1ccccc1-2 | BHK-21 | cell growth or viability, MTT | – | 42 h | CC50 | 236 µM
N[C@@H](Cc1ccccc1)C(=O)N1CCC(C(=O)N[C@H](C(=O)O)c2ccccc2)CC1 | BHK-21 | cell growth or viability, MTT | – | – | CC50 | > 100 µM
COC(=O)C1CCN(C(=O)c2ccc(N(C)Cc3cnc4nc(N)nc(N)c4n3)cc2)CC1 | CYP3A4 | enzyme activity, inhibitor, luciferase | – | 10 µM | inhibition | -17.4%
O=c1[nH]cnc2c1nnn2-c1cccc(Cl)c1 | BHK-21 | cell growth or viability, MTT | – | – | CC50 | > 1000 µM
O=C(O)C(F)(F)C(F)(F)C(F)(F)C(F)(F)C(F)(F)C(F)(F)C(F)(F)F | Solute carrier organic anion transporter family member 1B1 (SLCO1B1, Homo sapiens, UniProt Q9Y6L6) | transporter uptake, substrate | CHO | 1 min, pH 7.4 | Km | 52.6 µM
Cc1ccccc1/C=C1/SC(=O)NC1=O | BHK-21 | cell growth or viability, MTT | – | – | CC50 | > 100 µM
CCC[C@@](N)(CO)CCc1ccc(OCCCCCC(C)C)cc1 | – | – | mouse, plasma | oral, 10 mg/kg | Cmax | 161 nM
